Results published in ChEMBL document CHEMBL4118256, “Second Generation of Mannich Base-Type Derivatives with in Vivo Activity against Trypanosoma cruzi” (J Med Chem, 2018).

Columns and labels:
Trypanosoma cruzi [1] = assay: Trypanocidal activity against Trypanosoma cruzi MHOM/Pe/2011/Arequipa DTU 5 epimastigotes after 48 hrs by resazurin dye based assay; format: functional, organism-based; settings: MHOM/Pe/2011/Arequipa DTU 5, 48 h
Procedure, shortened: (§1)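 Exponential-phase epimastigotes were seeded at 5×10^5 mL^-1 with compounds at 100–0.2 µM (DMSO 0.01% v/v) at 28 °C. After 48 h, resazurin was added for another 24 h. SDS was then added and absorbance read at 570 and 600 nm.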

Trypanosoma cruzi [2] = assay: Trypanocidal activity against Trypanosoma cruzi IRHOD/CO/2008/SN3 DTU 1 epimastigotes after 48 hrs by resazurin dye based assay; format: functional, organism-based; settings: IRHOD/CO/2008/SN3 DTU 1, 48 h; procedure, shortened: as §1
Trypanosoma cruzi [3] = assay: Trypanocidal activity against Trypanosoma cruzi TINF/CH/1956/Tulahuen DTU 6 epimastigotes after 48 hrs by resazurin dye based assay; format: functional, organism-based; settings: TINF/CH/1956/Tulahuen DTU 6, 48 h; procedure, shortened: as §1
Vero = assay: Cytotoxicity against African green monkey Vero cells assessed as reduction in cell viability after 72 hrs by resazurin dye based assay; settings: Chlorocebus sabaeus
Procedure, shortened: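 Vero monkey kidney cells grown at 37 °C, 5 % CO2, in RPMI with 10 % heat-inactivated FBS. Seeded at 1.25 × 10^4 mL-1 with compound at 1000 to 1 µM (DMSO 0.01 % v/v). After 48 h, resazurin added for a further 24 h, then SDS. Absorbance read at 570/600 nm. IC50 from triplicates in four separate determinations.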

[4] = Selectivity index, ratio of IC50 for African green monkey Vero cells to IC50 for Trypanosoma cruzi MHOM/Pe/2011/Arequipa DTU 5 epimastigotes; format: toxicity; settings: read-out: Ratio IC50
Procedure, shortened: (§2)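 SI is Vero IC50 divided by the IC50 for the stated parasite form. For Vero cytotoxicity, cells were seeded at 1.25×10^4 mL^-1 with compounds at 1000–1 µM, incubated 48 h, then given resazurin for a further 24 h (72 h total), with absorbance read at 570/600 nm. Triplicate, four determinations.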

[5] = Selectivity index, ratio of IC50 for African green monkey Vero cells to IC50 for Trypanosoma cruzi IRHOD/CO/2008/SN3 DTU 1 epimastigotes; format: toxicity; settings: read-out: Ratio IC50; procedure, shortened: as §2
[6] = Selectivity index, ratio of IC50 for African green monkey Vero cells to IC50 for Trypanosoma cruzi TINF/CH/1956/Tulahuen DTU 6 epimastigotes; format: toxicity; settings: read-out: Ratio IC50; procedure, shortened: as §2
Trypanosoma cruzi [7] = assay: Trypanocidal activity against Trypanosoma cruzi MHOM/Pe/2011/Arequipa DTU 5 amastigotes infected in African green monkey Vero cells after 72 hrs by Giemsa-staining based microscopic assay; format: functional, organism-based; settings: MHOM/Pe/2011/Arequipa DTU 5, Vero
Procedure, shortened: (§3)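 Vero cells were seeded at 1×10^4/well on coverslips. After 24 h they were infected with culture-derived trypomastigotes (MOI 1:10, 24 h), then washed. Compounds were added at 100–0.2 µM (DMSO 0.01% v/v) for 72 h at 37 °C, 5% CO2. Slides were methanol-fixed and Giemsa-stained; amastigotes and infected cells were counted over 500 host cells. IC50 was derived by curve fitting; triplicate wells, four separate determinations.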

Trypanosoma cruzi [8] = assay: Trypanocidal activity against Trypanosoma cruzi MHOM/Pe/2011/Arequipa DTU 5 trypamastigotes derived from infected Balb/c albino mouse after 24 hrs by resazurin dye based assay; format: functional, organism-based; settings: MHOM/Pe/2011/Arequipa DTU 5, 24 h
Procedure, shortened: (§4)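 Bloodstream trypomastigotes taken from mice at peak parasitaemia were seeded at 2×10^6 mL^-1 in RPMI with 10% FBS. Compounds were added at 50–0.2 µM and incubated 24 h at 37 °C, 5% CO2, then with resazurin for 4 h. SDS was added and absorbance read at 570/600 nm. IC50 was fitted; triplicate, four separate determinations.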

Trypanosoma cruzi [9] = assay: Trypanocidal activity against Trypanosoma cruzi IRHOD/CO/2008/SN3 DTU 1 amastigotes infected in African green monkey Vero cells after 72 hrs by Giemsa-staining based microscopic assay; format: functional, organism-based; settings: IRHOD/CO/2008/SN3 DTU 1, Vero; procedure, shortened: as §3
Trypanosoma cruzi [10] = assay: Trypanocidal activity against Trypanosoma cruzi IRHOD/CO/2008/SN3 DTU 1 trypamastigotes derived from infected Balb/c albino mouse after 24 hrs by resazurin dye based assay; format: functional, organism-based; settings: IRHOD/CO/2008/SN3 DTU 1, 24 h; procedure, shortened: as §4
[11] = Selectivity index, ratio of IC50 for African green monkey Vero cells to IC50 for Trypanosoma cruzi MHOM/Pe/2011/Arequipa DTU 5 amastigotes infected in African green monkey Vero cells; format: toxicity; settings: read-out: Ratio IC50; procedure, shortened: as §2
[12] = Selectivity index, ratio of IC50 for African green monkey Vero cells to IC50 for Trypanosoma cruzi MHOM/Pe/2011/Arequipa DTU 5 trypamastigotes derived from infected Balb/c albino mouse; format: toxicity; settings: read-out: Ratio IC50; procedure, shortened: as §2
[13] = Selectivity index, ratio of IC50 for African green monkey Vero cells to IC50 for Trypanosoma cruzi IRHOD/CO/2008/SN3 DTU 1 amastigotes infected in African green monkey Vero cells; format: toxicity; settings: read-out: Ratio IC50; procedure, shortened: as §2
[14] = Selectivity index, ratio of IC50 for African green monkey Vero cells to IC50 for Trypanosoma cruzi IRHOD/CO/2008/SN3 DTU 1 trypamastigotes derived from infected Balb/c albino mouse; format: toxicity; settings: read-out: Ratio IC50; procedure, shortened: as §2
Trypanosoma cruzi [15] = assay: Trypanocidal activity against Trypanosoma cruzi TINF/CH/1956/Tulahuen DTU 6 amastigotes infected in African green monkey Vero cells after 72 hrs by Giemsa-staining based microscopic assay; format: functional, organism-based; settings: TINF/CH/1956/Tulahuen DTU 6, Vero; procedure, shortened: as §3
Trypanosoma cruzi [16] = assay: Trypanocidal activity against Trypanosoma cruzi TINF/CH/1956/Tulahuen DTU 6 trypamastigotes derived from infected Balb/c albino mouse after 24 hrs by resazurin dye based assay; format: functional, organism-based; settings: TINF/CH/1956/Tulahuen DTU 6, 24 h; procedure, shortened: as §4
[17] = Selectivity index, ratio of IC50 for African green monkey Vero cells to IC50 for Trypanosoma cruzi TINF/CH/1956/Tulahuen DTU 6 amastigotes infected in African green monkey Vero cells; format: toxicity; settings: read-out: Ratio IC50; procedure, shortened: as §2
[18] = Selectivity index, ratio of IC50 for African green monkey Vero cells to IC50 for Trypanosoma cruzi TINF/CH/1956/Tulahuen DTU 6 trypamastigotes derived from infected Balb/c albino mouse; format: toxicity; settings: read-out: Ratio IC50; procedure, shortened: as §2

Row | SMILES | IC50 (Trypanosoma cruzi [1]) [µM] | IC50 (Trypanosoma cruzi [2]) [µM] | IC50 (Trypanosoma cruzi [3]) [µM] | IC50 (Vero) [µM] | selectivity ratio [4] | selectivity ratio [5] | selectivity ratio [6] | IC50 (Trypanosoma cruzi [7]) [µM] | IC50 (Trypanosoma cruzi [8]) [µM] | IC50 (Trypanosoma cruzi [9]) [µM] | IC50 (Trypanosoma cruzi [10]) [µM] | selectivity ratio [11] | selectivity ratio [12] | selectivity ratio [13] | selectivity ratio [14] | IC50 (Trypanosoma cruzi [15]) [µM] | IC50 (Trypanosoma cruzi [16]) [µM] | selectivity ratio [17] | selectivity ratio [18]
1 | O=C(CCN1CCN(c2ccc(F)cc2)CC1)c1ccc(F)c(F)c1 | 21.4 | 37.6 | 65.5 | 385 | 18 | 10.3 | 5.9 | 28.3 | 31.6 | 51.1 | 42.2 | 13.6 | 12.2 | 7.5 | 9.1 | – | – | – | –
2 | Cc1ccc(C(=O)CCN2CCN(c3ccc([N+](=O)[O-])cc3)CC2)cc1 | 28.4 | 18.2 | 46.2 | 235 | 8.3 | 12.9 | 5.1 | – | – | 24 | 25.3 | – | – | 9.8 | 9.3 | – | – | – | –
3 | COc1ccccc1N1CCN(CCC(=O)c2ccc(F)cc2)CC1 | 58.3 | 40.5 | 45.6 | 24 | 0.4 | 0.6 | 0.5 | – | – | – | – | – | – | – | – | – | – | – | –
4 | COc1ccc(N2CCN(CCC(=O)c3ccc(F)cc3)CC2)cc1 | 24.5 | 22.2 | 38.9 | 31.9 | 1.3 | 1.4 | 0.8 | – | – | – | – | – | – | – | – | – | – | – | –
5 | COc1ccc(C(=O)CCN2CCN(c3ccc([N+](=O)[O-])cc3)CC2)cc1OC | 94.5 | 174 | 105 | 105 | 1.1 | 0.6 | 1 | – | – | – | – | – | – | – | – | – | – | – | –
6 | O=C(CCN1CCN(c2ccc(Cl)cc2)CC1)c1ccc(F)c(F)c1 | 15.4 | 13.7 | 46.2 | 86.2 | 5.6 | 6.3 | 1.9 | – | – | – | – | – | – | – | – | – | – | – | –
7 | O=C(CCN1CCN(c2ccc(F)cc2)CC1)c1ccc(F)c(Cl)c1 | 25.3 | 41.6 | 37.1 | 185 | 7.3 | 4.5 | 5 | – | – | – | – | – | – | – | – | – | – | – | –
8 | O=C(CCN1CCN(c2ccc(F)cc2)CC1)c1ccccc1 | 65.7 | 32.9 | 94.1 | 13.4 | 0.2 | 0.4 | 0.1 | – | – | – | – | – | – | – | – | – | – | – | –
9 | Cc1ccc(C(=O)CCN2CCN(c3ccc(Cl)cc3)CC2)cc1 | 31.7 | 26 | 29.5 | 184 | 5.8 | 7.1 | 6.2 | – | – | – | – | – | – | – | – | – | – | – | –
10 | COc1ccc(C(=O)CCN2CCN(c3ccc(C(F)(F)F)cc3)CC2)cc1 | 72.9 | 32.3 | 44 | 135 | 1.9 | 4.2 | 3.1 | – | – | – | – | – | – | – | – | – | – | – | –
11 | COc1ccc(C(=O)CCN2CCN(c3ccc(Cl)cc3)CC2)cc1OC | 90.3 | 43.9 | 36.6 | 185 | 2.1 | 4.2 | 5.1 | – | – | – | – | – | – | – | – | – | – | – | –
12 | O=C(CCN1CCN(c2ccc([N+](=O)[O-])cc2)CC1)c1ccc(F)c(Br)c1 | 36.5 | 37.5 | 19.1 | 256 | 7 | 6.8 | 13.4 | – | – | – | – | – | – | – | – | 38.7 | 32.1 | 6.6 | 8
